# Measured values published in ChEMBL document CHEMBL3392995, “Erinacerins C-L, isoindolin-1-ones with α-glucosidase inhibitory activity from cultures of the medicinal mushroom Hericium erinaceus” (J Nat Prod, 2015).
# pIC50: −log10 of the molar value.
# How the values were obtained:
# [1] = Inhibition of baker's yeast alpha-glucosidase using p-nitrophenyl-alpha-D-glucopyranoside as substrate incubated with enzyme for 10 mins prior to substrate challenge for 15 mins by microplate reader analysis; set-up: species or system Saccharomyces cerevisiae
# In short: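 Run in 96-well format, read as absorbance at 405 nm. Control used phosphate buffer in place of sample; blank used phosphate buffer in place of α-glucosidase. Inhibition (%) = [(ODcontrol − ODcontrol blank) − (ODtest − ODtest blank)]/(ODcontrol − ODcontrol blank) × 100. Acarbose served as positive control. Means of three independent experiments, each in triplicate.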
# A549 = assay: Cytotoxicity against human A549 cells after 72 hrs by MTT assay; format: functional, cell-based; details: A549, 72 h
# In short: (§1)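 MTT read-out of cell viability in A549 (human lung adenocarcinoma) and HeLa (cervical cancer) cells. Values are means of three independent experiments, each run in triplicate.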
# HeLa = assay: Cytotoxicity against human HeLa cells after 72 hrs by MTT assay; format: functional, cell-based; in short: as §1
Compound,pIC50 [1],pIC50 (A549),pIC50 (HeLa)
C/C(=C\Cc1c(O)cc2c(c1O)CNC2=O)CC/C=C(\C)C(=O)O,< 3.70,< 4.00,< 4.00
C/C(=C\Cc1c(O)cc2c(c1O)CN(CCO)C2=O)CC/C=C(\C)C(=O)O,4.62,< 4.00,< 4.00
C/C(=C\Cc1c(O)cc2c(c1O)CN([C@H](C(=O)O)C(C)C)C2=O)CC/C=C(\C)C(=O)O,4.89,< 4.00,< 4.00
COC(=O)CC/C(C)=C/Cc1c(O)cc2c(c1O)CNC2=O,3.84,< 4.00,< 4.00
COC(=O)C/C=C(\C)CCc1c(O)cc2c(c1O)CNC2=O,4.99,< 4.00,< 4.00
COC(=O)CC/C(C)=C/Cc1c(O)cc2c(c1O)CN(CCO)C2=O,4.01,< 4.00,< 4.00
COC(=O)C/C=C(\C)CCc1c(O)cc2c(c1O)CN([C@@H](Cc1ccccc1)C(=O)OC)C2=O,4.70,< 4.00,< 4.00
O=C(O)[C@H](Cc1ccccc1)N1Cc2ccccc2C1=O,< 3.70,< 4.00,< 4.00
C[C@H]1O[C@H](O[C@H]2[C@H](O)[C@@H](O)[C@@H](O[C@H]3[C@H](O)[C@@H](O)C(O)O[C@@H]3CO)O[C@@H]2CO)[C@H](O)[C@@H](O)[C@@H]1N[C@H]1C=C(CO)[C@@H](O)[C@H](O)[C@H]1O (some centres undefined) [ACARBOSE],3.42,,

# The next lines start with results.
pIC50 [1],Compound,pIC50 (A549),pIC50 (HeLa)
4.40,CC[C@H](C)[C@@H](C(=O)O)N1Cc2c(cc(O)c(C/C=C(\C)CC/C=C(\C)C(=O)O)c2O)C1=O,< 4.00,< 4.00
4.73,COC(=O)C/C=C(\C)CCc1c(O)cc2c(c1O)CN(CCO)C2=O,4.02,< 4.00
4.81,COC(=O)CC/C(C)=C/Cc1c(O)cc2c(c1O)CN([C@@H](Cc1ccccc1)C(=O)OC)C2=O,4.05,< 4.00
5.28,COc1cc2c(c(O)c1C/C=C(\C)CCC=C(C)C)CN(CCc1ccccc1)C2=O,4.31,4.39
< 3.70,O=C(O)[C@@H](Cc1ccccc1)N1Cc2ccccc2C1=O,< 4.00,< 4.00
< 3.70,CC[C@H](C)[C@@H](C(=O)O)N1Cc2ccccc2C1=O,< 4.00,< 4.00
< 3.70,CC(C)[C@@H](C(=O)O)N1Cc2ccccc2C1=O,4.05,< 4.00
< 3.70,CC(C)[C@H](C(=O)O)N1Cc2ccccc2C1=O,4.38,< 4.00
